Experimental data as given in ChEMBL document CHEMBL5705891, “Small-molecule kinase inhibitors provide insight into Mps1 cell cycle function” (Nat Chem Biol, 2010).
Each block holds one compound with its values, some of them ahead of it. Calls of active or inactive are those of the source. No cut-off for these calls is given here.

What was measured:
[1] = target: ALK tyrosine kinase receptor (Homo sapiens, UniProt Q9UM73); test: Inhibition of ALK (unknown origin) assessed as residual enzyme activity at 10 uM by Ambit kinase binding assay relative to control
[2] = tested on: HeLa; test: Antiproliferative activity against human HeLa cells at 10 uM measured after 96 hrs in presence of Z-VAD-FMK by Syto60 staining based assay; assay type: functional, cell-based
[3] = tested on: HeLa; test: Antiproliferative activity against human HeLa cells assessed as loss of clonal survival upto 10 uM incubated for 10 days by crystal violet staining based assay; assay type: functional, cell-based; conditions: time 10.0 day
Procedure, shortened: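 Colony outgrowth: cells plated at 200 cells per 60-mm dish, exposed to compound or DMSO vehicle and stained with crystal violet after 10 days. HCT116 grown in McCoy's 5A; A549 and HeLa in DMEM; hTERT-RPE1 in DMEM/F-12. All media had 10% FBS and penicillin/streptomycin, 37°C, 5% CO2. Quantified from 3 independent experiments, mean + SD, Student's t test.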

[4] = target: Protein-tyrosine kinase 2-beta (Homo sapiens, UniProt Q14289); test: Inhibition of PTK2B (unknown origin) assessed as residual enzyme activity at 10 uM by Ambit kinase binding assay relative to control
[5] = target: Mitogen-activated protein kinase 7 (Homo sapiens) (UniProt Q13164); test: Inhibition of ERK5 (unknown origin) assessed as residual enzyme activity at 10 uM by Ambit kinase binding assay relative to control
Mitogen-activated protein kinase 7 (Homo sapiens), sequence (Q13164 2-816 limits assumed): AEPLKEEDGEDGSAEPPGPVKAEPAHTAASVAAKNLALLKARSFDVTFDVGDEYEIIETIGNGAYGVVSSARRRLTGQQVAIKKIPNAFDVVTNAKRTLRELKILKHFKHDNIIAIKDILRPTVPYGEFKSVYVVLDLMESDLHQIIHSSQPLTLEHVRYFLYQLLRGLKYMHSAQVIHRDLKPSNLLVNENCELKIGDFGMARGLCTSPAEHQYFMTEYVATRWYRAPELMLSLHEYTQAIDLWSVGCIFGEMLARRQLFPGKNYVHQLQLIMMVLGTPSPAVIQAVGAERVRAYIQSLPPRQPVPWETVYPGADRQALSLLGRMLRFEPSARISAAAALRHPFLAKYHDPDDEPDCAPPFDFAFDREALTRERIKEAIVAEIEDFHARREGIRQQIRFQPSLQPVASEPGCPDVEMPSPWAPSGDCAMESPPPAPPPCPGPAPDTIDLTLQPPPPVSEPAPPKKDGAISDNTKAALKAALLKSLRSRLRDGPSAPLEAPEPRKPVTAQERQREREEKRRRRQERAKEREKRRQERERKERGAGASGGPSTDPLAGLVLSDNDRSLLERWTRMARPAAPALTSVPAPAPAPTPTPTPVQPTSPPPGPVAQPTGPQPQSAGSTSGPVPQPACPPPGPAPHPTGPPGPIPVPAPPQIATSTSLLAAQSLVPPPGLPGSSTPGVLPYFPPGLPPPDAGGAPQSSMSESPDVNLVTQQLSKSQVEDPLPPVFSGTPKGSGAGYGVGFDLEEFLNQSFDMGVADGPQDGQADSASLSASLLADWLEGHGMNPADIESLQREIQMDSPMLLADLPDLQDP

[6] = tested on: U2OS; test: Effect on thymidine-treated human U2OS cell populations after one cell doubling at 10 uM incubated for 4 hrs followed by thymidine release by immunofluorescence imaging analysis; assay type: functional, cell-based
[7] = tested on: U2OS; test: Induction of aneuploidy in UTRM10 cells (unknown origin) expressing wild-type LAP-tagged Mps1 at 5 uM treated for 48 hrs by FACS analysis; assay type: functional, cell-based
Procedure, shortened: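 UTRM10 cells expressing RNAi-resistant LAP-Mps1 WT or M602Q were treated with compound or DMSO for 48 h, then DNA content was analysed by FACS.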

[8] = tested on: U2OS; test: Initiation of anaphase in human U2OS cells expressing histone H2B-GFP at 10 uM measured for 20 mins by fluorescence time-lapse microscopy (reference value: 10 %); assay type: functional
Procedure, shortened: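 U2OS H2B-GFP cells were given DMSO or inhibitor and imaged by fluorescence time-lapse at 37°C, 5% CO₂, one frame every 2 min. NEBD-to-anaphase time was scored for 100 cells per population and plotted as cumulative percentage initiating anaphase.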

[9] = Inhibition of Mps1 in Potoroo PTK2 cells expressing EyFP-tagged human Mad2 assessed as decrease in Mad2 recruitment to kinetochore at 10 uM incubated for 1 hr by fluorescence based imaging analysis relative to control; set-up: species or system Pt K2; conditions: Potorous tridactylus
Procedure, shortened: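 PtK2 (male Potorous tridactylus kidney) cells stably expressing human Mad2-EYFP, cultured in Advanced MEM with 2% FBS. Cells were pretreated 1 h with 10 μM inhibitor or DMSO, then given DMSO or nocodazole (200 ng·ml⁻¹). Time-lapse imaging ran at 37°C from NEBD. Kinetochore Mad2-EYFP density was background-corrected and normalized. N=20–29 cells; 95% CI; Student's t test.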

[10] = tested on: U2OS; test: Induction of premature entry into anaphase in thymidine-treated human U2OS cells expressing H2B-GFP and Plk4 overexpression measured for 30 mins by time lapse imaging analysis relative to control; assay type: functional; conditions: 0.5 h
Procedure, shortened: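 Doxycycline-inducible Plk4 U2OS cells expressing H2B-GFP were blocked with thymidine for 18 hrs and released into doxycycline (2 μg·ml⁻¹) for 10 hrs. A second 18-hr thymidine block followed, then release for 6 hrs before 5 μM inhibitor, with or without Plk4 induction. Cells were imaged by time-lapse at 37°C, 5% CO₂, timed from NEBD, and bipolar versus multipolar anaphases were scored. Values are mean ± SD of 3 independent experiments.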

[11] = tested on: U2OS; test: Antiproliferative activity against human U2OS cells at 10 uM incubated for 4 days by Syto60 staining based assay; assay type: functional, cell-based; conditions: time 4.0 day
Procedure, shortened: (§1)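 Proliferation read by Syto60 nucleic acid stain fluorescence (excitation 635 nm, emission 695 nm) after treatment for up to 96 h. Each time point normalized to its DMSO control. Mean ± SD from 4 independent experiments. Cells kept at 37°C, 5% CO2 in 10% FBS-supplemented medium.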

[12] = target: Misshapen-like kinase 1 (Homo sapiens) (UniProt Q8N4C8); test: Inhibition of MINK (unknown origin) assessed as residual enzyme activity at 10 uM by Ambit kinase binding assay relative to control
Misshapen-like kinase 1 (Homo sapiens), sequence (Q8N4C8 whole entry, looked up): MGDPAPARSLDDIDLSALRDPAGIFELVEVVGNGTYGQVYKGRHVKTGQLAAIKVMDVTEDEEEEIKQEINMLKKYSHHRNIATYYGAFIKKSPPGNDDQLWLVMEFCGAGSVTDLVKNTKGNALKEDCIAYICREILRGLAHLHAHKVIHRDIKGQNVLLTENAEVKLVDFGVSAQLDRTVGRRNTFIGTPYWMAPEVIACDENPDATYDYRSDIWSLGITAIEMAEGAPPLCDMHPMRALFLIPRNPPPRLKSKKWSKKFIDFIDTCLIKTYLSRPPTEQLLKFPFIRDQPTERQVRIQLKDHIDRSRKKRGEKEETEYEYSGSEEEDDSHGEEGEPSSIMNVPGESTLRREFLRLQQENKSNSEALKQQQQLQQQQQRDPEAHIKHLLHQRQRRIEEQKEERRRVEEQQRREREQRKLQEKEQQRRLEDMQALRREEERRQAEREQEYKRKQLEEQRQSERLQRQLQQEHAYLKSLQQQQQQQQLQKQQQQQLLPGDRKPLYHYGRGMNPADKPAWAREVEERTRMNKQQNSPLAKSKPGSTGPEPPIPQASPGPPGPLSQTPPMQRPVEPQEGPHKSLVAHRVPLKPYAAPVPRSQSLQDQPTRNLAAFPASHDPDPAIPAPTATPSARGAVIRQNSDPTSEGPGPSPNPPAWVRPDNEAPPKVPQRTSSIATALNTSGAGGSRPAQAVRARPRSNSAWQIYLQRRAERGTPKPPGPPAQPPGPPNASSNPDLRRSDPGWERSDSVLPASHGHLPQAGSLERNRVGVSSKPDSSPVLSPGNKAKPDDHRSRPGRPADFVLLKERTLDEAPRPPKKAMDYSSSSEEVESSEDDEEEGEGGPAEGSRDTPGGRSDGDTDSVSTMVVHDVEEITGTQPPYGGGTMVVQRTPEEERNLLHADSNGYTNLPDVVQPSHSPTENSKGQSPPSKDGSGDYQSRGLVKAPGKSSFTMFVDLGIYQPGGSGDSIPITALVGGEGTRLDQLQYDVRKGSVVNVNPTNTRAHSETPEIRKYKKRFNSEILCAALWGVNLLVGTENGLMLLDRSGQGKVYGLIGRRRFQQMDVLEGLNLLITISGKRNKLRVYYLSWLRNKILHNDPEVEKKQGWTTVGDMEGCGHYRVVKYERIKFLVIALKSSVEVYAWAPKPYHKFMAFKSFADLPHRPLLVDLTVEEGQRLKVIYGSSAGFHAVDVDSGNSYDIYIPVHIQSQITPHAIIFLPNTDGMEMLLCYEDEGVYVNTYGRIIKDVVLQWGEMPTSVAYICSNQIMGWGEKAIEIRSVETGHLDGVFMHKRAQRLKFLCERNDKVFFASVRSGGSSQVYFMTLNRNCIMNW

[13] = tested on: U2OS; test: Reversal of nocodazole-induced mitotic arrest in human U2OS cells assessed as decrease in cyclin B level at 10 uM incubated for 4 hrs in presence of MG132 by immunoblot analysis; assay type: functional, cell-based
[14] = tested on: HCT-116; test: Antiproliferative activity against human HCT-116 with p53-/- cells at 10 uM incubated for 4 days by Syto60 staining based assay; assay type: functional, cell-based; conditions: time 4.0 day; procedure, shortened: as §1
[15] = tested on: HCT-116; test: Antiproliferative activity against human HCT-116 with BAX-/- cells at 10 uM incubated for 4 days by Syto60 staining based assay; assay type: functional, cell-based; conditions: time 4.0 day; procedure, shortened: as §1
[16] = tested on: HeLa S3; test: Reversal of nocodazole-induced mitotic arrest in human HeLa S3 cells expressing histone H2B-GFP assessed as nuclear envelope reassembly at 10 uM measured for 20 to 60 mins by immunofluorescence analysis; assay type: functional, cell-based; conditions: time 20-60 min
[17] = target: Inhibitor of nuclear factor kappa-B kinase subunit alpha (Homo sapiens) (UniProt O15111); test: Inhibition of IKK-alpha (unknown origin) assessed as residual enzyme activity at 10 uM by Ambit kinase binding assay relative to control
Inhibitor of nuclear factor kappa-B kinase subunit alpha (Homo sapiens), sequence (O15111 whole entry): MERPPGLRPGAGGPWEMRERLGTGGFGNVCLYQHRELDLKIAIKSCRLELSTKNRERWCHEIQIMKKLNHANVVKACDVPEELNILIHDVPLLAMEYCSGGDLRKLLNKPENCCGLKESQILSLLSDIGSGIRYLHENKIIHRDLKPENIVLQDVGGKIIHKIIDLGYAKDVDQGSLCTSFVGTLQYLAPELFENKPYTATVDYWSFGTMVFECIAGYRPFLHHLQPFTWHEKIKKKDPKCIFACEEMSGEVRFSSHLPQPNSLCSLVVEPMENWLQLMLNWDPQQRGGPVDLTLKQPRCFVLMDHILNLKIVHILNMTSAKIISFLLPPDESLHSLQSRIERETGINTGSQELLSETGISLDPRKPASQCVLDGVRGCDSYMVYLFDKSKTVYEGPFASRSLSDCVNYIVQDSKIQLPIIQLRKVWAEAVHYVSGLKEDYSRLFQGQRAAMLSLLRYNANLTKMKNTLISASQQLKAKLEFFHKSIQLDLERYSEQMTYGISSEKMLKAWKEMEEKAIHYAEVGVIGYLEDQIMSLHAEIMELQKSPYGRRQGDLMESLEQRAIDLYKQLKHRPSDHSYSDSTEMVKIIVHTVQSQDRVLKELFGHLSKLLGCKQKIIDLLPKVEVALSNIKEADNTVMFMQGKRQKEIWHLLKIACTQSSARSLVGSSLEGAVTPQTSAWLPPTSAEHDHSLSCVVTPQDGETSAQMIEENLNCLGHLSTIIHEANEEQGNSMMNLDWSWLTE

[18] = target: Aurora kinase C (Homo sapiens) (UniProt Q9UQB9); test: Inhibition of AURKC (unknown origin) assessed as residual enzyme activity at 10 uM by Ambit kinase binding assay relative to control
Aurora kinase C (Homo sapiens), sequence (Q9UQB9 whole entry): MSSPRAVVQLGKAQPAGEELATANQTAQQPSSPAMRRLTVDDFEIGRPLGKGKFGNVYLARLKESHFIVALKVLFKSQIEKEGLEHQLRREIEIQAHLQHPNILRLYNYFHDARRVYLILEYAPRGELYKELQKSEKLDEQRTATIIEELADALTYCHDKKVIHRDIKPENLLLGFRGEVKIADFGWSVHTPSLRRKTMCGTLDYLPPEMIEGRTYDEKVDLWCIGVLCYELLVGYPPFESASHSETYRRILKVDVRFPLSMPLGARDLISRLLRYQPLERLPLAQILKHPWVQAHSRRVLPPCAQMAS

[19] = target: Dual specificity protein kinase CLK2 (Homo sapiens) (UniProt P49760); test: Inhibition of CLK2 (unknown origin) assessed as residual enzyme activity at 10 uM by Ambit kinase binding assay relative to control
Dual specificity protein kinase CLK2 (Homo sapiens), sequence (P49760 whole entry, looked up, the tested form may be a part): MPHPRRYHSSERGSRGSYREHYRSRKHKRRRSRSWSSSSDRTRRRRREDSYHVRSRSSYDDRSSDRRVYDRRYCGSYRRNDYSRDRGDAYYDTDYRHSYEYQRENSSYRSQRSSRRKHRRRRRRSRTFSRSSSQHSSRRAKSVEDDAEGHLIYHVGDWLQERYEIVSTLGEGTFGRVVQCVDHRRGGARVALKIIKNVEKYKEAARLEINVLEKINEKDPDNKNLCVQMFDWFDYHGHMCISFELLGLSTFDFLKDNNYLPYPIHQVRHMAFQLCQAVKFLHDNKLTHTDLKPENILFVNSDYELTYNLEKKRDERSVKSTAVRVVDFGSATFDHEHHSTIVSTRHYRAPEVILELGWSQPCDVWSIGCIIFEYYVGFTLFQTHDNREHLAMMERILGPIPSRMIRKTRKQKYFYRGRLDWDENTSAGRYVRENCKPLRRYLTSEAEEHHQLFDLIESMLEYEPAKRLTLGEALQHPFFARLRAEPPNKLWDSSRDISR

[20] = target: Ribosomal protein S6 kinase alpha-4 (Homo sapiens) (UniProt O75676); test: Inhibition of RPS6KA4 kinase domain 2 (unknown origin) assessed as residual enzyme activity at 10 uM by Ambit kinase binding assay relative to control
[21] = target: Tyrosine-protein kinase Blk (Homo sapiens) (UniProt P51451); test: Inhibition of BLK (unknown origin) assessed as residual enzyme activity at 10 uM by Ambit kinase binding assay relative to control
[22] = target: Ankyrin repeat and protein kinase domain-containing protein 1 (Homo sapiens) (UniProt Q8NFD2); test: Inhibition of ANKK1 (unknown origin) assessed as residual enzyme activity at 10 uM by Ambit kinase binding assay relative to control
Ankyrin repeat and protein kinase domain-containing protein 1 (Homo sapiens), sequence (Q8NFD2 whole entry, the tested form may be a part): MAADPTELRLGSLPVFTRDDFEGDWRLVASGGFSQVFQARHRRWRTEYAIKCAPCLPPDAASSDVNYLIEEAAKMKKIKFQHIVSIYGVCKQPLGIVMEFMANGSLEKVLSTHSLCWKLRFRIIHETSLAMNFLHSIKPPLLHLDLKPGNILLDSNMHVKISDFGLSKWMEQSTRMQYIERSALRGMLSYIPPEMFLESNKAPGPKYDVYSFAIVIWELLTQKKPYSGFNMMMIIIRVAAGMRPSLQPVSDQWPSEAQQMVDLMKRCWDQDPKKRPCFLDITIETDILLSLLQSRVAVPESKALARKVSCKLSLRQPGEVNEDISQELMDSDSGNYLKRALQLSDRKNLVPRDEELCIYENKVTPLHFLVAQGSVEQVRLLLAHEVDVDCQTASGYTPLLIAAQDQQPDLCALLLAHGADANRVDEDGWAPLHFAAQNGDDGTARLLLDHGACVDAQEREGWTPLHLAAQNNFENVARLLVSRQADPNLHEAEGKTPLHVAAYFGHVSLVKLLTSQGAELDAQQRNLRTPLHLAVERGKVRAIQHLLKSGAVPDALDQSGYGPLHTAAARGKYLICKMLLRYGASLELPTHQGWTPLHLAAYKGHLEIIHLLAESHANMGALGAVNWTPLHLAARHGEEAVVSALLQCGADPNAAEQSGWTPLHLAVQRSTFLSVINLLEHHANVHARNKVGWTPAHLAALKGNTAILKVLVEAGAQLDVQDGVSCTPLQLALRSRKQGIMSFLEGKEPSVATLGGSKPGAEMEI

[23] = target: TRAF2 and NCK-interacting protein kinase (Homo sapiens) (UniProt Q9UKE5); test: Inhibition of TNIK (unknown origin) assessed as residual enzyme activity at 10 uM by Ambit kinase binding assay relative to control
[24] = target: Serine/threonine-protein kinase Nek2 (Homo sapiens) (UniProt P51955); test: Inhibition of NEK2 (unknown origin) assessed as residual enzyme activity at 10 uM by Ambit kinase binding assay relative to control
[25] = target: Mitogen-activated protein kinase 12 (Homo sapiens) (UniProt P53778); test: Inhibition of p38-gamma (unknown origin) assessed as residual enzyme activity at 10 uM by Ambit kinase binding assay relative to control
Mitogen-activated protein kinase 12 (Homo sapiens), sequence (P53778 whole entry): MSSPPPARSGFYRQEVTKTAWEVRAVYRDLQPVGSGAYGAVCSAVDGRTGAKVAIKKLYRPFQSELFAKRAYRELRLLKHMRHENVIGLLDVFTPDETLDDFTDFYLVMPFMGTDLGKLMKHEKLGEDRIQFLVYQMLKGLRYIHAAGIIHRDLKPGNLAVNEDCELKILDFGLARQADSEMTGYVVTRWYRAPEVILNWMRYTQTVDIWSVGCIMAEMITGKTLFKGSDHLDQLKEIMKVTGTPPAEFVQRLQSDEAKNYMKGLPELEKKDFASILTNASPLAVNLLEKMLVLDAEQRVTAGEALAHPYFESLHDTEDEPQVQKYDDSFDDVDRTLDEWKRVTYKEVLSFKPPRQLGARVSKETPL

Activity [1]: 8.9% | Activity [4]: 0.1% | Activity [5]: 11% | Activity [12]: 34%
Structure (SMILES): COc1cc(N2CCC(O)CC2)ccc1Nc1cc(Nc2ccccc2S(=O)(=O)C(C)C)c2cc[nH]c2n1
Activity [2]: Active | Activity [3]: Active | Activity [6]: inactive | Activity [7]: Active | Activity [8]: ~100% | inhibition at 10 µM [9]: 80% | Activity [10]: ~60% | Activity [11]: Active | Activity [13]: inactive | Activity [14]: Active | Activity [15]: Active | Activity [16]: Active

Activity [17]: 0.1% | Activity [18]: 23% | Activity [19]: 3.4% | Activity [20]: 3.4% | Activity [21]: 12% | Activity [22]: 0.95% | Activity [23]: 18% | Activity [24]: 27% | Activity [25]: 21%
Structure (SMILES): O=C1c2ccccc2-c2n[nH]c3cccc1c23
